# Results from different studies.
# Effect on: cell growth or viability
Structure (SMILES),cell line,test,setting,IC50
CCc1ccc(N=C2C(=O)Nc3ccccc32)cc1,B16,MTT,48 h,37300 nM
N/C(=N\O)c1ccc(-c2cc(CNc3cccc4cccnc34)on2)cc1,Z-138,MTS,72 h,2100 nM
COc1cc(N=C2C(=O)N(Cc3ccccc3)c3ccccc32)cc(OC)c1,B16,MTT,48 h,570 nM
Cc1cc2c(C(N)=O)cccc2n1-c1nc2c(c(NCc3ccccc3)n1)CCCN2,ARP-1,,72 h,1300 nM
Clc1ccc(-c2cc(CNc3cccc4cccnc34)on2)c(Cl)c1,Z-138,MTS,72 h,27900 nM
Cc1ccc(CN2C(=O)C(=Nc3cccc(C)c3)c3ccccc32)cc1,B16,MTT,48 h,440 nM
c1ccc(-c2cc(CNc3cccc4cccnc34)on2)nc1,Z-138,MTS,72 h,28200 nM
CC(C)c1cccc(C(C)C)c1N=C1C(=O)N(Cc2ccc(Br)cc2)c2ccccc21,B16,MTT,48 h,34200 nM
O=C(CSc1nc2ccccc2s1)N/N=C/c1ccc(OCC(=O)Nc2ccc(Br)cc2)cc1,Z-138,MTS,72 h,> 100000 nM
FC(F)(F)c1ccc(-c2cc(COc3cc(C(F)(F)F)nc4ccccc34)on2)cc1,Z-138,MTS,72 h,> 100000 nM
Cc1cc2c(C(=O)O)cccc2n1-c1nc2c(c(NCc3ccccc3)n1)CCCN2,ARP-1,,72 h,900 nM
COc1cc([C@@H]2c3cc4c(cc3[C@@H](O[C@@H]3O[C@@H]5CO[C@@H](C)O[C@H]5[C@H](O)[C@H]3O)[C@H]3COC(=O)[C@H]23)OCO4)cc(OC)c1O,Z-138,MTS,72 h,80 nM
O=C1C(=Nc2ccc(Cl)cc2Br)c2ccccc2N1Cc1ccc([N+](=O)[O-])cc1,B16,MTT,48 h,2140 nM
COc1cccc2c1C(=O)c1c(O)c3c(c(O)c1C2=O)C[C@@](O)(C(=O)CO)C[C@@H]3O[C@H]1C[C@H](N)[C@H](O)[C@H](C)O1,BXPC-3,,96 h,124 nM
Cc1cccc(N=C2C(=O)N(Cc3cccc(Cl)c3)c3ccccc32)c1,B16,MTT,48 h,6710 nM
O=C(CSc1nc2ccccc2s1)N/N=C/c1ccc(OCC(=O)Nc2cccc(Br)c2)cc1,Z-138,MTS,72 h,> 100000 nM
O=c1[nH]cc(F)c(=O)[nH]1,DLD-1,MTT,72 h,2680 nM
CONC(=O)c1cccc2c1cc(C)n2-c1nc2c(c(NCc3ccccc3)n1)CCCN2,BXPC-3,,72 h,1400 nM
N#Cc1ccc(-c2cc(CNc3cccc4cccnc34)on2)cc1,Z-138,MTS,72 h,10800 nM
